Experimental data taken from ChEMBL document CHEMBL4052595, “Application of Residual Dipolar Couplings and Selective Quantitative NOE to Establish the Structures of Tetranortriterpenoids from Xylocarpus rumphii” (J Nat Prod, 2017).
The source made the active and inactive calls.

Legend:
Format in all cases: functional, cell-based
SK-MEL-5 = experiment: Growth inhibition of human SK-MEL-5 cells at 10^-5 M incubated for 48 hrs by sulforhodamine B assay
Outline: (§1)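 Run in the NCI59 one-dose cell-line screen, with each compound tested at a single concentration of 1 × 10−5 M.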

OVCAR-8 = experiment: Growth inhibition of human OVCAR8 cells at 10^-5 M incubated for 48 hrs by sulforhodamine B assay; outline: as §1
786-0 = experiment: Growth inhibition of human 786-0 cells at 10^-5 M incubated for 48 hrs by sulforhodamine B assay; outline: as §1
MDA-MB-435 = experiment: Growth inhibition of human MDA-MB-435 cells at 10^-5 M incubated for 48 hrs by sulforhodamine B assay; outline: as §1
SF-539 = experiment: Growth inhibition of human SF539 cells at 10^-5 M incubated for 48 hrs by sulforhodamine B assay; outline: as §1
SF-295 = experiment: Growth inhibition of human SF295 cells at 10^-5 M incubated for 48 hrs by sulforhodamine B assay; outline: as §1
HOP-62 = experiment: Growth inhibition of human HOP62 cells at 10^-5 M incubated for 48 hrs by sulforhodamine B assay; outline: as §1
NCI-H322M = experiment: Growth inhibition of human NCI-H322M cells at 10^-5 M incubated for 48 hrs by sulforhodamine B assay; outline: as §1
T47D = experiment: Growth inhibition of human T47D cells at 10^-5 M incubated for 48 hrs by sulforhodamine B assay
Outline: (§2)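 Tested at a single concentration of 1 × 10−5 M as part of the NCI59 cell-line one-dose screen.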

HCC 2998 = experiment: Growth inhibition of human HCC2998 cells at 10^-5 M incubated for 48 hrs by sulforhodamine B assay; outline: as §1
NCI/ADR-RES = experiment: Growth inhibition of human NCI/ADR-RES cells at 10^-5 M incubated for 48 hrs by sulforhodamine B assay; outline: as §1
A549 = experiment: Growth inhibition of human A549/ATCC cells at 10^-5 M incubated for 48 hrs by sulforhodamine B assay; outline: as §1
UACC-257 = experiment: Growth inhibition of human UACC257 cells at 10^-5 M incubated for 48 hrs by sulforhodamine B assay; outline: as §2
PC-3 = experiment: Growth inhibition of human PC3 cells at 10^-5 M incubated for 48 hrs by sulforhodamine B assay; outline: as §1
OVCAR-3 = experiment: Growth inhibition of human OVCAR3 cells at 10^-5 M incubated for 48 hrs by sulforhodamine B assay; outline: as §1
SK-MEL-28 = experiment: Growth inhibition of human SK-MEL-28 cells at 10^-5 M incubated for 48 hrs by sulforhodamine B assay; outline: as §1
A498 = experiment: Growth inhibition of human A498 cells at 10^-5 M incubated for 48 hrs by sulforhodamine B assay; outline: as §1
NCI-H23 = experiment: Growth inhibition of human NCI-H23 cells at 10^-5 M incubated for 48 hrs by sulforhodamine B assay; outline: as §1
OVCAR-5 = experiment: Growth inhibition of human OVCAR5 cells at 10^-5 M incubated for 48 hrs by sulforhodamine B assay; outline: as §1
COLO 205 = experiment: Growth inhibition of human COLO205 cells at 10^-5 M incubated for 48 hrs by sulforhodamine B assay; outline: as §1
K562 = experiment: Growth inhibition of human K562 cells at 10^-5 M incubated for 48 hrs by sulforhodamine B assay; outline: as §1
NCI-H522 = experiment: Growth inhibition of human NCI-H522 cells at 10^-5 M incubated for 48 hrs by sulforhodamine B assay; outline: as §1
SK-MEL-2 = experiment: Growth inhibition of human SK-MEL-2 cells at 10^-5 M incubated for 48 hrs by sulforhodamine B assay; outline: as §1
SF-268 = experiment: Growth inhibition of human SF268 cells at 10^-5 M incubated for 48 hrs by sulforhodamine B assay; outline: as §1
MOLT-4 = experiment: Growth inhibition of human MOLT4 cells at 10^-5 M incubated for 48 hrs by sulforhodamine B assay; outline: as §1
TK-10 = experiment: Growth inhibition of human TK10 cells at 10^-5 M incubated for 48 hrs by sulforhodamine B assay; outline: as §2
HT-29 = experiment: Growth inhibition of human HT-29 cells at 10^-5 M incubated for 48 hrs by sulforhodamine B assay; outline: as §1
BT-549 = experiment: Growth inhibition of human BT549 cells at 10^-5 M incubated for 48 hrs by sulforhodamine B assay; outline: as §1
SN12C = experiment: Growth inhibition of human SN12C cells at 10^-5 M incubated for 48 hrs by sulforhodamine B assay; outline: as §1
DU-145 = experiment: Growth inhibition of human DU145 cells at 10^-5 M incubated for 48 hrs by sulforhodamine B assay; outline: as §1
RPMI-8226 = experiment: Growth inhibition of human RPMI8226 cells at 10^-5 M incubated for 48 hrs by sulforhodamine B assay; outline: as §1
UO-31 = experiment: Growth inhibition of human UO31 cells at 10^-5 M incubated for 48 hrs by sulforhodamine B assay; outline: as §2
M14 = experiment: Growth inhibition of human M14 cells at 10^-5 M incubated for 48 hrs by sulforhodamine B assay; outline: as §1
HOP-92 = experiment: Growth inhibition of human HOP92 cells at 10^-5 M incubated for 48 hrs by sulforhodamine B assay; outline: as §1
MDA-MB-231 = experiment: Growth inhibition of human MDA-MB-231 cells at 10^-5 M incubated for 48 hrs by sulforhodamine B assay; outline: as §1
HL-60(TB) = experiment: Growth inhibition of human HL-60(TB) cells at 10^-5 M incubated for 48 hrs by sulforhodamine B assay
Outline: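 Run in the NCI59 cell-line one-dose screen, with each compound tested at a single concentration of 1 × 10−5 M.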

NCI-H226 = experiment: Growth inhibition of human NCI-H226 cells at 10^-5 M incubated for 48 hrs by sulforhodamine B assay; outline: as §1
Hs-578T = experiment: Growth inhibition of human Hs 578T cells at 10^-5 M incubated for 48 hrs by sulforhodamine B assay; outline: as §1
U-251 = experiment: Growth inhibition of human U251 cells at 10^-5 M incubated for 48 hrs by sulforhodamine B assay; outline: as §2
MCF7 = experiment: Growth inhibition of human MCF7 cells at 10^-5 M incubated for 48 hrs by sulforhodamine B assay; outline: as §1
SNB-75 = experiment: Growth inhibition of human SNB75 cells at 10^-5 M incubated for 48 hrs by sulforhodamine B assay; outline: as §1
EKVX = experiment: Growth inhibition of human EKVX cells at 10^-5 M incubated for 48 hrs by sulforhodamine B assay; outline: as §1
SNB-19 = experiment: Growth inhibition of human SNB19 cells at 10^-5 M incubated for 48 hrs by sulforhodamine B assay; outline: as §1
ACHN = experiment: Growth inhibition of human ACHN cells at 10^-5 M incubated for 48 hrs by sulforhodamine B assay; outline: as §1
NCI-H460 = experiment: Growth inhibition of human NCI-H460 cells at 10^-5 M incubated for 48 hrs by sulforhodamine B assay; outline: as §1
CCRF-CEM = experiment: Growth inhibition of human CCRF-CEM cells at 10^-5 M incubated for 48 hrs by sulforhodamine B assay; outline: as §1
SK-OV-3 = experiment: Growth inhibition of human SKOV3 cells at 10^-5 M incubated for 48 hrs by sulforhodamine B assay; outline: as §1
HCT-116 = experiment: Growth inhibition of human HCT116 cells at 10^-5 M incubated for 48 hrs by sulforhodamine B assay; outline: as §1
CAKI-1 = experiment: Growth inhibition of human Caki1 cells at 10^-5 M incubated for 48 hrs by sulforhodamine B assay; outline: as §1
IGROV-1 = experiment: Growth inhibition of human IGROV1 cells at 10^-5 M incubated for 48 hrs by sulforhodamine B assay; outline: as §1
UACC-62 = experiment: Growth inhibition of human UACC62 cells at 10^-5 M incubated for 48 hrs by sulforhodamine B assay; outline: as §2
KM12 = experiment: Growth inhibition of human KM12 cells at 10^-5 M incubated for 48 hrs by sulforhodamine B assay; outline: as §1
SW-620 = experiment: Growth inhibition of human SW620 cells at 10^-5 M incubated for 48 hrs by sulforhodamine B assay; outline: as §2
LOX IMVI = experiment: Growth inhibition of human LOXIMVI cells at 10^-5 M incubated for 48 hrs by sulforhodamine B assay; outline: as §1
SR = experiment: Growth inhibition of human SR cells at 10^-5 M incubated for 48 hrs by sulforhodamine B assay; outline: as §1
RXF 393 = experiment: Growth inhibition of human RXF393 cells at 10^-5 M incubated for 48 hrs by sulforhodamine B assay; outline: as §1
HCT-15 = experiment: Growth inhibition of human HCT15 cells at 10^-5 M incubated for 48 hrs by sulforhodamine B assay; outline: as §1
OVCAR-4 = experiment: Growth inhibition of human OVCAR4 cells at 10^-5 M incubated for 48 hrs by sulforhodamine B assay; outline: as §1

Measured: growth inhibition (GI)

CC[C@H](C)C(=O)O[C@@H]1[C@@H]2[C@@H](OC(=O)C(C)C)[C@@]34O[C@]2(O)[C@@](C)([C@@H](CC(=O)OC)C1(C)C)[C@H]3CC[C@]1(C)C4=CC(=O)O[C@H]1c1ccoc1
inactive: all assays above

CC[C@H](C)C(=O)O[C@@H]1[C@H]2C(=O)[C@](C)([C@H]3CC[C@@]4(C)[C@H](c5ccoc5)OC(=O)C[C@]45O[C@]35[C@@H]2OC(=O)C(C)C)[C@@H](CC(=O)OC)C1(C)C
inactive: all assays above
